The text below walks through data of ChEMBL document CHEMBL1122071, “Avermectin acyl derivatives with anthelmintic activity” (1982).

What all share (assay type): functional
In test [1] the test system is Trichostrongylus colubriformis. In words: Minimal dose necessary to eliminate > 83% of Trichostrongylus colubriformis infection in gerbils.
For test [2], the system named is Cooperia oncophora. In words: Anthelmintic efficacy against adult Cooperia oncopphora (C.o) in sheep at dose of 0.25 mg/kg administered orally; 60-89%. Put shortly:
(§1)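 Lambs experimentally infected with mixed gastrointestinal nematodes (H. contortus, O. circumcincta, T. axei, T. colubriformis, C. oncophora, Oe. columbianum) were dosed orally, 1–3 sheep per dose. An untreated infected group of 6 was included, with worm burdens given as the geometric mean number of worms per lamb. Efficacy was scored against adult and, where listed, EL4 stages.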

In test [3] the test system is Haemonchus contortus. In words: Anthelmintic efficacy against adult Haemonchus contortus (H.c) in sheep at dose of 0.25 mg/kg administered orally; 20-59%. Put shortly: as §1
For test [4], the system named is Oesophagostomum columbianum. The experiment in a line: Anthelmintic efficacy against Oseophagostomum columbianum (Oe. c) in sheep at dose of 0.25 mg/kg administered orally; 20-59%. The procedure, abridged:
as §1

The subject of test [5] is Teladorsagia circumcincta. In words: Anthelmintic efficacy against adult Ostertagia circumcincta (O. c) in sheep at dose of 0.25 mg/kg administered orally; 0-19%. Put shortly:
as §1

In test [6] the test system is Trichostrongylus axei. In words: Anthelmintic efficacy against Trichostrongylus axei (T.a) in sheep at dose of 0.25 mg/kg administered orally; 0-19%. Put shortly: as §1
In test [7] the test system is Trichostrongylus colubriformis. The experiment in a line: Anthelmintic efficacy against Trichostrongylus colubriformis (T.c) in sheep at dose of 0.25 mg/kg administered orally; 0-19%. The procedure, abridged: as §1
For test [8], the system named is Cooperia oncophora. The experiment in a line: Anthelmintic efficacy against adult Cooperia oncopphora (C.o) in sheep at dose of 0.25 mg/kg administered orally. Particulars: route oral. The procedure, abridged:
as §1

Test [9] has as its system Haemonchus contortus. In words: Anthelmintic efficacy against adult Haemonchus contortus (H.c) in sheep at dose of 0.25 mg/kg administered orally. The following applies: route oral. Put shortly: as §1
For test [10], the system named is Oesophagostomum columbianum. The experiment in a line: Anthelmintic efficacy against Oseophagostomum columbianum (Oe. c) in sheep at dose of 0.25 mg/kg administered orally. Particulars: route oral. Put shortly: as §1
The subject of test [11] is Teladorsagia circumcincta. The experiment in a line: Anthelmintic efficacy against adult Ostertagia circumcincta (O. c) in sheep at dose of 0.25 mg/kg administered orally. The following applies: route oral. The procedure, abridged: as §1
In test [12] the test system is Trichostrongylus axei. The experiment in a line: Anthelmintic efficacy against Trichostrongylus axei (T.a) in sheep at dose of 0.25 mg/kg administered orally. The following applies: route oral. Put shortly: as §1
In test [13] the test system is Trichostrongylus colubriformis. In words: Anthelmintic efficacy against Trichostrongylus colubriformis (T.c) in sheep at dose of 0.25 mg/kg administered orally. The following applies: route oral. Put shortly: as §1

As for `CCCCCCCC(=O)O[C@H]1[C@H](C)O[C@@H](O[C@H]2[C@H](C)O[C@@H](O[C@@H]3/C(C)=C/C[C@@H]4C[C@@H](C[C@]5(C=C[C@H](C)[C@@H]([C@@H](C)CC)O5)O4)OC(=O)[C@@H]4C=C(C)[C@@H](O)[C@H]5OC/C(=C\C=C\[C@@H]3C)[C@]54O)C[C@H]2OC)C[C@H]1OC`, the Dose in [1] was found to be 0.125 mg/kg. On the same count and under the same terms, under `CC[C@H](C)[C@H]1O[C@]2(CC(O)[C@@H]1C)C[C@@H]1C[C@@H](C/C=C(\C)[C@@H](OC3CC(OC)C(OC4CC(OC)C(O)C(C)O4)C(C)O3)[C@@H](C)/C=C/C=C3\CO[C@@H]4[C@H](O)C(C)=C[C@@H](C(=O)O1)[C@]34O)O2` (stereo not given in full) [AVERMECTIN B2A] stands 0.0125 mg/kg. In the case of `CC[C@H](C)[C@H]1O[C@]2(CC(OC(C)=O)[C@@H]1C)C[C@@H]1C[C@@H](C/C=C(\C)[C@@H](OC3CC(OC)C(OC4CC(OC)C(O)C(C)O4)C(C)O3)[C@@H](C)/C=C/C=C3\CO[C@@H]4[C@H](OC)C(C)=C[C@@H](C(=O)O1)[C@]34O)O2` (stereo not given in full), the Efficacy stood at 60% with Cooperia oncophora [2]; 20% in the test with Haemonchus contortus [3]; 20% in test [4]; 0% in test [5]; 0% in the test on Trichostrongylus axei [6]; 0% in test [7]. In test [1], this molecule registered a Dose of 0.25 mg/kg.

On to `CC[C@H](C)[C@H]1O[C@]2(CC(O)[C@@H]1C)C[C@@H]1C[C@@H](C/C=C(\C)[C@@H](OC3CC(OC)C(OC4CC(OC)C(OC(C)=O)C(C)O4)C(C)O3)[C@@H](C)/C=C/C=C3\CO[C@@H]4[C@H](OC)C(C)=C[C@@H](C(=O)O1)[C@]34O)O2` (stereo not given in full), for which the Efficacy (with Cooperia oncophora [8]; with Haemonchus contortus [9]; in [10]; in [11]; in the test on Trichostrongylus axei [12]; in test [13]) was above 90% throughout. In [1], this molecule gave a Dose of 0.06 mg/kg. As to `CCC(C)[C@H]1O[C@]2(CC(OC(C)=O)[C@@H]1C)C[C@@H]1C[C@@H](C/C=C(\C)[C@@H](OC3CC(OC)C(OC4CC(OC)C(OC(C)=O)C(C)O4)C(C)O3)[C@@H](C)/C=C/C=C3\COc4cc(C)cc(c43)C(=O)O1)O2` (stereo not given in full), the Dose in test [1] is above 2.5 mg/kg. Turning to `CC[C@H](C)[C@H]1O[C@]2(C=C[C@@H]1C)C[C@@H]1C[C@@H](C/C=C(\C)[C@@H](O[C@H]3C[C@@H](OC)[C@@H](O[C@H]4C[C@@H](OC)[C@@H](O)[C@H](C)O4)[C@H](C)O3)[C@@H](C)/C=C/C=C3\CO[C@@H]4[C@H](OC(C)=O)C(C)=C[C@@H](C(=O)O1)[C@]34O)O2`, the Dose in test [1] was 0.125 mg/kg. The molecule `CC[C@H](C)[C@H]1O[C@]2(CC(OC(C)=O)[C@@H]1C)C[C@@H]1C[C@@H](C/C=C(\C)[C@@H](OC3CC(OC)C(OC4CC(OC)C(OC(C)=O)C(C)O4)C(C)O3)[C@@H](C)/C=C/C=C3\CO[C@@H]4[C@H](OC(C)=O)C(C)=C[C@@H](C(=O)O1)[C@]34O)O2` (stereo not given in full) had a Dose in [1] of 0.5 mg/kg. The molecule `CC[C@H](C)[C@H]1O[C@]2(C=C[C@@H]1C)C[C@@H]1C[C@@H](C/C=C(\C)[C@@H](O[C@H]3C[C@@H](OC)[C@@H](O[C@H]4C[C@@H](OC)[C@@H](O)[C@H](C)O4)[C@H](C)O3)[C@@H](C)/C=C/C=C3\CO[C@@H]4[C@H](O[Si](C)(C)C(C)(C)C)C(C)=C[C@@H](C(=O)O1)[C@]34O)O2` gave a Dose in test [1] above 2.5 mg/kg. Molecule `CC[C@H](C)[C@H]1O[C@]2(C=C[C@@H]1C)C[C@@H]1C[C@@H](C/C=C(\C)[C@@H](O[C@H]3C[C@@H](OC)[C@@H](O[C@H]4C[C@@H](OC)[C@@H](OC(=O)CNC(C)=O)[C@H](C)O4)[C@H](C)O3)[C@@H](C)/C=C/C=C3\CO[C@@H]4[C@H](O)C(C)=C[C@@H](C(=O)O1)[C@]34O)O2` came in with a Dose in [1] of 0.025 mg/kg. In test [1], `CC[C@H](C)[C@H]1O[C@]2(C=C[C@@H]1C)C[C@@H]1C[C@@H](C/C=C(\C)[C@@H](O[C@H]3C[C@@H](OC)[C@@H](O[C@H]4C[C@@H](OC)[C@@H](O[Si](C)(C)C(C)(C)C)[C@H](C)O4)[C@H](C)O3)[C@@H](C)/C=C/C=C3\CO[C@@H]4[C@H](O[Si](C)(C)C(C)(C)C)C(C)=C[C@@H](C(=O)O1)[C@]34O)O2` displayed a Dose above 2.5 mg/kg. On to `CC[C@H](C)[C@H]1O[C@]2(C=C[C@@H]1C)C[C@@H]1C[C@@H](C/C=C(\C)[C@@H](O[C@H]3C[C@@H](OC)[C@@H](O[C@H]4C[C@@H](OC)[C@@H](OC(N)=O)[C@H](C)O4)[C@H](C)O3)[C@@H](C)/C=C/C=C3\CO[C@@H]4[C@H](O)C(C)=C[C@@H](C(=O)O1)[C@]34O)O2`, for which, in test [1], the Dose was determined as 0.025 mg/kg. With `CC[C@H](C)[C@H]1O[C@]2(C=C[C@@H]1C)C[C@@H]1C[C@@H](C/C=C(\C)[C@@H](O[C@H]3C[C@@H](OC)[C@@H](O[C@H]4C[C@@H](OC)[C@@H](OC(=O)N(C)C)[C@H](C)O4)[C@H](C)O3)[C@@H](C)/C=C/C=C3\CO[C@@H]4[C@H](O)C(C)=C[C@@H](C(=O)O1)[C@]34O)O2`, the Dose in test [1] amounted to 0.06 mg/kg. For `CC[C@H](C)[C@H]1O[C@]2(C=C[C@@H]1C)C[C@@H]1C[C@@H](C/C=C(\C)[C@@H](O[C@H]3C[C@@H](OC)[C@@H](O[C@H]4C[C@@H](OC)[C@@H](OC(=O)C(C)(C)C)[C@H](C)O4)[C@H](C)O3)[C@@H](C)/C=C/C=C3\CO[C@@H]4[C@H](O)C(C)=C[C@@H](C(=O)O1)[C@]34O)O2`, the Dose in [1] came to 0.5 mg/kg.
